Key:
Tubulin (Homo sapiens) [1] = target: T1, Tubulin (Homo sapiens) (UniProt P68371+Q9H4B7+P0DPH7+P68366+Q13509+Q71U36+P04350+Q3ZCM7+P07437+P68363+Q9BQE3+Q6PEY2+Q13885+Q9BVA1+Q9BUF5); assay: Induction of microtubule stabilization in human PC3 cells assessed as inhibition of cell growth incubated for 72 hrs by Celltiter reagent-based assay
Procedure, shortened: (§1)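 Cells kept in DMEM with 10% fetal bovine serum. Exposed to serial dilutions of each compound for 3 days, then growth read with CellTiter reagent and GI50 determined. Each compound first run as a 10-dose dilution series, then as narrower replicate 6-dose series, each a separate experiment.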

Tubulin (Homo sapiens) [2] = target: T1, Tubulin (Homo sapiens); assay: Induction of microtubule stabilization in human A549 cells assessed as inhibition of cell growth incubated for 72 hrs by Celltiter reagent-based assay; procedure, shortened: as §1
Tubulin (Homo sapiens) [3] = target: T1, Tubulin (Homo sapiens); assay: Induction of microtubule stabilization in human 1A9 cells assessed as inhibition of cell growth incubated for 72 hrs by Celltiter reagent-based assay; procedure, shortened: as §1

| GI50 (Tubulin (Homo sapiens) [1]) | GI50 (Tubulin (Homo sapiens) [2]) | GI50 (Tubulin (Homo sapiens) [3]) | SMILES |
| --- | --- | --- | --- |
| 0.0046 µM | 0.006 µM | 0.0052 µM | CC(=O)O[C@H]1C(=O)[C@@]2(C)[C@H]([C@H](OC(=O)c3ccccc3)[C@]3(O)C[C@H](OC(=O)[C@H](O)[C@@H](NC(=O)c4ccccc4)c4ccccc4)C(C)=C1C3(C)C)[C@]1(OC(C)=O)CO[C@@H]1C[C@@H]2O |
| 0.46 µM | 0.95 µM | 0.62 µM | C=C1C[C@@H]2C/C=C/C(=O)C/C(C)=C\C=C\C(=O)O[C@H](C=O)C/C(C)=C/[C@H](C1)O2 |
| 0.056 µM | 0.18 µM | 0.12 µM | C/C=C/C=C\C(=O)NC(O)[C@@H]1C/C=C/[C@@H]2CCC[C@H](C/C=C/C(=O)C/C(C)=C\C=C\C(=O)O1)O2 (stereo partly drawn) |

Continued, compound first:

| SMILES | GI50 (Tubulin (Homo sapiens) [1]) | GI50 (Tubulin (Homo sapiens) [2]) | GI50 (Tubulin (Homo sapiens) [3]) |
| --- | --- | --- | --- |
| C/C1=C/C=C/C(=O)O[C@H](CO)C/C=C/[C@@H]2CCC[C@H](C/C=C/C(=O)C1)O2 | > 30 µM | > 30 µM | > 30 µM |
| C/C1=C/C=C/C(=O)O[C@H](C=O)C/C=C/[C@@H]2CCC[C@H](C/C=C/C(=O)C1)O2 | > 30 µM | > 30 µM | > 30 µM |
| C=C1C[C@@H]2C/C=C/C(=O)C/C(C)=C\C=C\C(=O)O[C@H]([C@H](O)NC(=O)/C=C\C=C\C)C/C(C)=C/[C@H](C1)O2 | 0.0032 µM | 0.0052 µM | 0.0021 µM |
